# Activity calls are given as the source filed them. No cut-off for these calls is given here.
# Columns and labels:
# [1] = Inhibition of PI3K/AKT/mTOR signaling in human Bel7402 cells assessed as reduction in AKT phosphorylation after 24 to 72 hrs by Western blot analysis; assay type: cell-based
# Method in brief: (§1)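 Bel7402 cells (1.5 × 10^5/mL) exposed to compound at 1.0 and 2.5 μM for 24 or 72 h. Lysates (0.05 mg/lane) separated on 12% SDS-PAGE and blotted to nitrocellulose. Probed for total Akt, phospho-Akt (Ser473), total mTOR and phospho-mTOR, HRP secondary, chemiluminescent detection. Quantified from three separate assays, mean ± SD.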
# Bel-7402 [2] = assay: Induction of apoptosis in human Bel7402 cells assessed as increase in cleaved PARP level at 5 uM after 72 hrs by Western blot analysis; assay type: functional, cell-based
# Method in brief: (§2)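 Subconfluent Bel7402 cells (1.5 × 10^5/mL) exposed to vehicle or compound for 72 h, then lysed. Lysates (0.05 mg/lane) run on 12% SDS-PAGE, transferred to nitrocellulose, blocked in 5% nonfat milk. Probed for Bax, Bcl-2, cleaved caspase-3 and cleaved PARP, with HRP secondary and chemiluminescence. Levels normalized to β-actin; three separate assays, mean ± SD.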
# Bel-7402 [3] = assay: Induction of autophagy in human Bel7402 cells assessed as downregulation of p62 level at 1 to 5 uM after 24 to 72 hrs by Western blot analysis; assay type: functional, cell-based
# Method in brief: (§3)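 Bel7402 cells (1.5 × 10^5/mL) exposed to compound at indicated doses, or vehicle, for 24 or 72 h. Lysates (0.05 mg/lane) separated on 12% SDS-PAGE, blotted to nitrocellulose, blocked in 5% milk. Probed with anti-LC3, anti-p62 and anti-beclin-1, HRP secondary, chemiluminescent detection. Levels quantified relative to β-actin; three separate assays, mean ± SD.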
# Bel-7402 [4] = assay: Induction of apoptosis in human Bel7402 cells assessed as increase in cleaved caspase-3 level at 5 uM after 72 hrs by Western blot analysis; assay type: functional, cell-based; method in brief: as §2
# Bel-7402 [5] = assay: Induction of autophagy in human Bel7402 cells assessed as downregulation of LC3-I level at 1 to 5 uM after 24 to 72 hrs by Western blot analysis; assay type: functional, cell-based; method in brief: as §3
# Bel7402/5-FU = assay: Antiproliferative activity against human Bel7402/5-FU cells at 0.2 to 5 uM after 72 hrs by MTT assay; assay type: functional, cell-based
# Method in brief: (§4)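 Cells grown in DMEM with 10% heat-inactivated FBS, penicillin/streptomycin, 37 °C, 5% CO2. Seeded at 10^4 cells/mL overnight, then exposed to a range of compound concentrations for 72 h; 0.1% DMSO negative control. MTT (5 mg/mL stock) added, absorbance read at 570 nm; percent inhibition from three independent experiments, mean ± SD.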
# Bel-7402 [6] = assay: Antiproliferative activity against human Bel7402 cells at 0.2 to 5 uM after 72 hrs by MTT assay; assay type: functional, cell-based; method in brief: as §4
# [7] = molecular target: Histone deacetylase (Homo sapiens) (UniProt Q13547+O15379+Q9UBN7+Q92769+Q9UQL6+Q8WUI4+Q9BY41+Q96DB2+P56524+Q9UKV0+Q969S8); assay: Inhibition of HDAC in human Bel7402 cells assessed as increase in acetylated histone h3 expression incubated for 72 hrs by Western blot analysis; assay type: cell-based
# Method in brief: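 Bel7402 cells exposed to vehicle or compound (1.0 and 3.0 μM) for 72 h, with SAHA 5.0 μM as reference. Lysates (0.05 mg/lane) run on 12% SDS-PAGE and transferred to nitrocellulose. Probed with anti-acetyl-H3 and anti-acetyl-α-tubulin, HRP secondary, chemiluminescence. Quantified from three separate assays, mean ± SD.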
# Bel-7402 [8] = assay: Effect on mTOR expression in human Bel7402 cells at 1 to 2.5 uM after 24 to 72 hrs by Western blot analysis; assay type: ADME, cell-based; conditions: bel-7402, 2.5 µM; method in brief: as §1
# Bel-7402 [9] = assay: Induction of apoptosis in human Bel7402 cells assessed as annexin-V positive cells at 1 uM after 72 hrs by Annexin-V/PI staining based flow cytometry relative to control; assay type: functional
# Method in brief: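 Bel7402 cells (10 000) cultured overnight, then exposed to compound at 1.0 or 5.0 μM, or vehicle, for 72 h. Harvested, stained with annexin-V APC and 7-AAD for 15 min. Apoptotic percentage measured by flow cytometry (APC ex 633/em 660 nm; 7-AAD ex 488/em 647 nm). Three separate assays, mean ± SD.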
smiles,measurement,setting,value
COc1ccc(-c2nc(NCCCOc3ccc(/C=C/C(=O)NO)cc3OC)cc3c2[nH]c2ccccc23)cc1,inhibition,[1],Dose-dependent effect
same,Activity,Bel-7402 [2],Active
same,Activity,Bel-7402 [3],Active
same,Activity,Bel-7402 [4],Active
same,Activity,Bel-7402 [5],Active
same,Activity,Bel7402/5-FU,Active
same,Activity,Bel-7402 [6],Active
same,inhibition,[7],Dose-dependent effect
same,Activity,Bel-7402 [8],Non-Toxic
same,Activity,Bel-7402 [9],49.6%

# Reference: ChEMBL document CHEMBL4376807, “Hydroxamic Acid Derivatives of β-Carboline/Hydroxycinnamic Acid Hybrids Inducing Apoptosis and Autophagy through the PI3K/Akt/mTOR Pathways” (J Nat Prod, 2019)
